Bioassay records (PubChem)
KCNQ1 act: potentiators or activators of human KCNQ1 potassium channel; B-score at 10 µM; hit rate 0.35% among 310,000; AID 2648; CHO-K1 KCNQ1, thallium flux FluxOR fluorescence; hits give high values; P51787;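 active means fluorescence ratio B-score, a plate-corrected score, at least three library SD, with initial intensity B-score within 5 SD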
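Assay system: CHO-K1 cells stably expressing KCNQ1. Medium: assay buffer for compound exposure, DMSO matched across wells. Timing: 37 °C overnight plating, 90-min dark dye load, 20-min compound pretreatment. Signal: kinetic FluxOR fluorescence, 10 s baseline plus 110 s post-stimulus.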
KCNK9 block: human KCNK9 channel inhibition; Q9NPC2; HEK293 KCNK9, FluxOR thallium flux fluorescence; hits give low values; B-score at 10 µM; hit rate 1.2% among 310,000;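 active means ratio B-score over 3 SD below the library mean, with starting fluorescence within 5 SD of its mean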;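 further: negative B-score means less thallium flux so channel inhibition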
Target sequence (Q9NPC2 whole entry, looked up): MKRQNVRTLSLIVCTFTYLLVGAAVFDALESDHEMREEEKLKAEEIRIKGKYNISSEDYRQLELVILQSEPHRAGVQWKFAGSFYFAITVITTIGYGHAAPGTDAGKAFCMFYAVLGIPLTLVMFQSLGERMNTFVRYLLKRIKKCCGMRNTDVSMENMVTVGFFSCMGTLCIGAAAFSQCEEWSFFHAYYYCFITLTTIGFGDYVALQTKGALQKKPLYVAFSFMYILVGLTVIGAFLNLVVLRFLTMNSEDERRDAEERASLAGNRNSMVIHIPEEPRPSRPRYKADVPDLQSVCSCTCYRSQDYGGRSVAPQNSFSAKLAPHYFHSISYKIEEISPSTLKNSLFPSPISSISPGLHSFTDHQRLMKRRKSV
KCNQ1 block: inhibitors of human KCNQ1 potassium channel; P51787; CHO-K1 KCNQ1, FluxOR thallium flux fluorescence; hits give high values; B-score at 10 µM; hit rate 1.3% among 310,000;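 active means compounds whose thallium flux B-score, printed positive for inhibition, exceeds three library SD while starting fluorescence stays within three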;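 further: channel opened by potassium depolarization with thallium stimulus after 20 min compound exposure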
KCNK3 block: human KCNK3 channel inhibition, primary screen; CHO-KCNK3 thallium flux, FluxOR fluorescence; hits give low values; B-score at 10 µM; hit rate 0.84% among 340,000;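 active means B-score under library mean minus 4 SD, starting fluorescence ratio at most library mean plus 5 SD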;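 further: more negative B-score means stronger inhibition of thallium flux through KCNK3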
Target sequence (O14649 whole entry, looked up): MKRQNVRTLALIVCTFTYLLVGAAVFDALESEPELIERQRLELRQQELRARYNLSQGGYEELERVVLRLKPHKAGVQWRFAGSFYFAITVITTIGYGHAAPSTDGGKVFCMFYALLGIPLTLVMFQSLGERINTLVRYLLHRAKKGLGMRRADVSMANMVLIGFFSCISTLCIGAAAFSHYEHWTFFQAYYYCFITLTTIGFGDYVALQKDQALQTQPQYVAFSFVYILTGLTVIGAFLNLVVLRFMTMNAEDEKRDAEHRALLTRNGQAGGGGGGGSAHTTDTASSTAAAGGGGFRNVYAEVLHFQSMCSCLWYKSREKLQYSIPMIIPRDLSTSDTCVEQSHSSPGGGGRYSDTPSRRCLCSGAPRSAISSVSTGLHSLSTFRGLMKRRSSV
hERG rescue: shields human hERG channel from block by proarrhythmic agents. CHO-hERG, FluxOR thallium flux, dofetilide IC70 present. activation (rescue from dofetilide block), less the hit threshold, % at 10 µM. hit rate 0.51% among 310,000. AID 1511;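 active means activation above the mean of controls blocked by dofetilide plus 5 SD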;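 further: thallium influx through hERG after potassium depolarization seen as dye fluorescence rise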
Kir21 block: inhibitors of mouse Kir2.1 inward-rectifier potassium channel; P35561; HEK293-Kir2.1, FluxOR thallium flux fluorescence; hits give low values; B-score at 10 µM; hit rate 0.85% among 310,000; AID 1672;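 active means fluorescence ratio B-score at or below minus 3 SD of library scores, with starting-brightness B-score within 2 SD, cut at about -4.2 in these data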;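 further: channel flux triggered by added potassium and thallium sulfate stimulus; B-score of peak minus minimum fluorescence over baseline after thallium stimulus; more negative B-score means stronger Kir2.1 block with less thallium influx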
KCNQ1 inh valid: confirmation of human KCNQ1 potassium channel inhibitors; shares compounds with KCNQ1 block; KCNQ1 cell line, FluxOR thallium flux fluorescence; inhibition, % at 10 µM; hit rate 93% among 1,600;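 active means primary screen active, with duplicate mean exceeding buffer control mean plus 3 SD of buffer wells, cut at about 28% in these data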;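 further: 0% = buffer control ratio and 100% = XE991 inhibitor control ratio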
CHO Tl flux: KCNQ1 inhibitor counter-screen hit in parental CHO cells | shares compounds with KCNQ1 block | parental CHO-K1, FluxOR thallium flux fluorescence ratio; hits give low values; zero means no signal rise above baseline | fluorescence ratio (Tl flux) at 10 µM | hit rate 21% among 1,600 | AID 588366;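 active means mean of duplicate thallium-flux fluorescence ratios in parental host cells more than 5 SD below the buffer control mean, cut at about 0.38 in these data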;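 further: ratio is peak minus minimum fluorescence divided by baseline fluorescence; actives read low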
KCNQ1 APC inh: blocks human KCNQ1 current in automated patch clamp | shares compounds with KCNQ1 block | KCNQ1-CHO cells | calls only at 10 µM | hit rate 20% among 490;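 active means KCNQ1 current drop exceeding 3 SD of negative control wells, seen in both duplicate runs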;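 further: steady state current during a 2 s step from -80 to +40 mV; negative values mean current inhibition and positive values mean potentiation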
KCNQ2 spec: KCNQ1 inhibitor that also blocks rat KCNQ2 channel | hit rate 71% among 1,600 | shares compounds with KCNQ1 block | inhibition, % at 10 µM | KCNQ2 cells, FluxOR thallium flux fluorescence;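 active means mean percent inhibition of the KCNQ2 thallium signal more than 5 SD above the buffer-only control wells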;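 further: KCNQ2 expressed in CHO cells; 0% = buffer control wells and 100% = XE-991 inhibitor control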
KCNQ1-KCNE1 inh: KCNQ1 inhibitor that also blocks human KCNQ1/KCNE1 channel; AID 652147; inhibition, % at 10 µM; KCNQ1/KCNE1 cells, FluxOR thallium flux fluorescence; hit rate 77% among 1,600; shares compounds with KCNQ1 block;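 active means mean percent inhibition of duplicate wells above the buffer-only control mean plus 3 SD of those controls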;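 further: 0% = buffer only wells and 100% = XE-991 inhibitor control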
KCNK9 block conf: confirmation of human KCNK9 potassium channel inhibitors; shares compounds with KCNK9 block; HEK293 KCNK9 cells, FluxOR thallium flux fluorescence; inhibition, % at 10 µM; hit rate 43% among 4,900; AID 492992;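 active means thallium signal inhibited by more than 5 SD of the compound-free buffer control wells, on both duplicate plates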;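 further: 0% = assay buffer control wells without compound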
Kir21 sel: selectivity of KCNK9 modulators against mouse Kir2.1. shares compounds with KCNK9 block. Kir2.1 cells, FluxOR thallium flux fluorescence. inhibition, % at 10 µM. hit rate 4% among 4,900. AID 492993;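 active means thallium signal drop more than 5 SD beyond the mean of the no-compound control wells, seen in both duplicate plates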;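 further: signal is fluorescence rise after thallium addition divided by baseline fluorescence; plate controls were assay buffer only for no effect and full block by chlorpromazine control for full effect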
HEK293 Tl ctr: second counter-screen for KCNK9 modulators: effect in non-induced cells | shares compounds with KCNK9 block | non-induced KCNK9-HEK293, FluxOR thallium flux | inhibition, % at 10 µM | hit rate 40% among 4,900 | AID 492997;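 active means thallium signal drop beyond 5 SD of the untreated control mean, on both duplicate plates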;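 further: plate controls were buffer only IC0 wells for no effect and SID17386958 at its maximal inhibitory level for full effect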
* = called active by the depositor. Shown are actives, neighbours in structure and some others; about 3.8% of the full set was active somewhere.

O=C(CSCc1cnn(-c2ccccc2)c1-n1cccc1)NCc1cccs1 was read as KCNQ1 act inactive, KCNK9 block inactive, KCNQ1 block 7*, KCNK3 block inactive, hERG rescue -7, Kir21 block -6.3*, KCNQ1 inh valid 64*, CHO Tl flux 0.5, KCNQ2 spec inactive, KCNQ1-KCNE1 inh 102%*, KCNK9 block conf inactive, Kir21 sel inactive and HEK293 Tl ctr inactive.
For COc1ccc(NC(=O)CN2CCN(C3c4ccccc4-c4ccccc43)CC2)c(OC)c1 the results were KCNQ1 act inactive, KCNK9 block -17*, KCNQ1 block 8*, KCNK3 block inactive, hERG rescue -11, Kir21 block -0.51, KCNQ1 inh valid 60*, CHO Tl flux 0.42, KCNQ2 spec 79%*, KCNQ1-KCNE1 inh 98%*, KCNK9 block conf 38%*, Kir21 sel inactive and HEK293 Tl ctr 34%*.
`CCOc1ccc(NC(=O)CN2CCN(C3c4ccccc4-c4ccccc43)CC2)cc1` gave KCNQ1 act inactive, KCNK9 block inactive, KCNQ1 block inactive, KCNK3 block inactive, hERG rescue -8 and Kir21 block -0.56.
Clc1ccccc1CSc1cc2c(nn1)-c1ccccc1CC2 was read as KCNQ1 act inactive, KCNK9 block -11*, KCNQ1 block 9*, KCNK3 block inactive, hERG rescue -15, Kir21 block 0, KCNQ1 inh valid 82*, CHO Tl flux 0.4, KCNQ2 spec 97%*, KCNQ1-KCNE1 inh 128%*, KCNK9 block conf 46%*, Kir21 sel inactive and HEK293 Tl ctr 43%*.
Screening COc1ccccc1N1CCN(C(=O)CSc2nc3ccccc3nc2N2CCCCC2)CC1 returned KCNQ1 act inactive, KCNK9 block inactive, KCNQ1 block 6*, KCNK3 block inactive, hERG rescue -18, Kir21 block -3, KCNQ1 inh valid 70*, CHO Tl flux 0.52, KCNQ2 spec inactive, KCNQ1-KCNE1 inh 99%*, KCNK9 block conf inactive, Kir21 sel inactive and HEK293 Tl ctr inactive.
Screening Cc1nccc(-c2ccc(-n3cnc4ccccc43)cc2)n1 returned KCNQ1 act inactive, KCNK9 block inactive, KCNQ1 block inactive, KCNK3 block inactive, hERG rescue -7, Kir21 block 0.2, KCNK9 block conf inactive, Kir21 sel inactive and HEK293 Tl ctr inactive.
CCOC(=O)c1ccccc1NC(=O)C1CCN(c2ncnc3sc(C)c(C)c23)CC1 was read as KCNQ1 act inactive, KCNK9 block inactive, KCNQ1 block 10*, KCNK3 block -8.9*, hERG rescue -11, Kir21 block -0.02, KCNQ1 inh valid 89*, CHO Tl flux 0.41, KCNQ1 APC inh inactive, KCNQ2 spec 132%*, KCNQ1-KCNE1 inh 130%*, KCNK9 block conf inactive, Kir21 sel inactive and HEK293 Tl ctr 32%*.
CS(=O)(=O)N1CCN(Cc2ccccc2C(F)(F)F)CC1 was read as KCNQ1 act inactive, KCNK9 block inactive, KCNQ1 block inactive, KCNK3 block inactive, hERG rescue -5 and Kir21 block 0.95.
Screening CC(C)(C)S(=O)N1Cc2cc(CO)cc(CCO)c2[C@H]1CCO (some centres not stated) returned KCNK3 block inactive.
`O=C(COc1ccccc1Cl)Nc1ccc2oc(=O)ccc2c1` gave KCNQ1 act inactive, KCNK9 block inactive, KCNQ1 block inactive, KCNK3 block inactive, hERG rescue -5 and Kir21 block -0.77.
COc1ccc(CCNC(=O)N2c3ccccc3Sc3ccccc32)cc1 was read as KCNQ1 act inactive, KCNK9 block inactive, KCNQ1 block inactive, KCNK3 block inactive, hERG rescue -9, Kir21 block -2.6, KCNK9 block conf inactive, Kir21 sel inactive and HEK293 Tl ctr inactive.
CCOC(=O)C1CCN(C(=O)CN(C)S(=O)(=O)c2ccc3c(c2)c(=O)n(C)c(=O)n3C)CC1 was read as KCNQ1 act inactive, KCNK9 block inactive, KCNQ1 block inactive, KCNK3 block inactive, hERG rescue -4 and Kir21 block 0.
`Cc1cc(C(=O)Nc2ccc(Cl)cc2)c(C)n1-c1ccccc1` gave KCNQ1 act inactive, KCNK9 block inactive, KCNQ1 block 13*, KCNK3 block inactive, hERG rescue -7, Kir21 block -0.39, KCNQ1 inh valid 124*, CHO Tl flux 0.39, KCNQ1 APC inh inactive, KCNQ2 spec 115%*, KCNQ1-KCNE1 inh 98%*, KCNK9 block conf inactive, Kir21 sel inactive and HEK293 Tl ctr inactive.
CCOc1cc(/C=N/N=C2/NC(=O)C(CC(=O)O)S2)ccc1OCc1ccc(Cl)cc1Cl (configuration not stated) was read as KCNQ1 act inactive, KCNK9 block inactive, KCNQ1 block inactive, KCNK3 block inactive, hERG rescue -5, Kir21 block -2.1, KCNK9 block conf inactive, Kir21 sel inactive and HEK293 Tl ctr inactive.
Nc1c(C(=O)c2ccccc2)sc2nsc(SCCN3CCCC3)c12 was read as KCNQ1 act inactive, KCNK9 block inactive, KCNQ1 block 8*, KCNK3 block inactive, hERG rescue -26, Kir21 block -3.5, KCNQ1 inh valid 108*, CHO Tl flux 0.21*, KCNQ2 spec inactive, KCNQ1-KCNE1 inh 144%*, KCNK9 block conf 45%*, Kir21 sel 36%* and HEK293 Tl ctr 73%*.
For O=[N+]([O-])c1ccc(COc2ccc(CN3CCCC3)cc2)cc1 the results were KCNK3 block inactive.
